Tests used:
[1] = system: C. albicans (strain SC5314); test: Antifungal activity; type: cell-based
How it was run: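 SC5314 from −80 °C glycerol stock streaked on YM agar (37 °C, 48 h); colonies cultured in glucose–salt–biotin medium, pH 7.1, at 25 °C for 18 h (also printed as 30 °C, 24–36 h). Diluted to 1 × 10^5–1 × 10^6 cells/mL in GSB over test compound in DMSO (1 μL per 100 μL). Alamar Blue added after 24 h; MIC from absorbance-maximum shift 570→600 nm. Amphotericin B, itraconazole controls.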

[2] = target: T1, C. glabrata DHFR (CgDHFR) (Candida glabrata, UniProt Q6FPH0); test: DHFR enzyme inhibition; type: biochemical
T1 sequence (Q6FPH0 1-217): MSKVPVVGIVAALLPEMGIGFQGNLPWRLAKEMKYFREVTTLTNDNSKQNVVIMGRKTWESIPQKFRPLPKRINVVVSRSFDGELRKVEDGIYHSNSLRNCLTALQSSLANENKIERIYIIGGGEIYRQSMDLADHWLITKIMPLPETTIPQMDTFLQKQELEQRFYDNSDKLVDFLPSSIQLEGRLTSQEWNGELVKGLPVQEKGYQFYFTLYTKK

| MIC C. albicans in the presence of 0.01% Triton X-100 [1] | IC50 [2] [nM] | SMILES |
| --- | --- | --- |
| not significantly changed |  | CCc1nc(N)nc(N)c1C#CC(C)c1ccc(-c2ccc(C)cc2)nc1 (stereo not drawn) [Compound 47, 6-Ethyl-5-[3-(6-p-tolyl-pyridin-3-yl)-but-1-ynyl]-pyrimidine-2,4-diamine] |
|  | 89 | CCc1nc(N)nc(N)c1C#CC(C)c1cc(OC)cc(-c2ccncc2)c1 (stereo not drawn) [Compound 1] |
| do inhibit the growth of C. albicans |  | COc1ccc(-c2ccccc2)cc1C(C)C#Cc1c(C)nc(N)nc1N (stereo not drawn) [Compound 2] |

Source: PMC3983340 (Journal of Medicinal Chemistry, 2014)
